Results as given in ChEMBL document CHEMBL3046818, “Photosynthesis-Inhibiting efficiency of 4-chloro-2-(chlorophenylcarbamoyl)phenyl alkylcarbamates” (Bioorg Med Chem Lett, 2011).

Tests used:
[1] = Half life in aqueous buffer solutions at pH 7.4 by HPLC analysis; type: ADME; details: aqueous buffer solution
[2] = Half life in aqueous buffer solutions at pH 7 by HPLC analysis; type: ADME; details: aqueous buffer solution
[3] = Chemical stability of the compound in aqueous buffer solutions at acidic pH by HPLC analysis; type: physicochemical
[4] = Lipophilicity, log K of the compound; type: physicochemical; details: RP-HPLC capacity factor, C18 column, methanol mobile phase
Summary of the method: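 Lipophilicity measured by RP-HPLC as capacity factor k, reported as log k.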

[5] = target: Photosystem II protein D1 (Spinacia oleracea, UniProt P69560); test: Inhibition of photosystem II in Spinacia oleracea (spinach) chloroplasts assessed as reduction of photosynthetic electron transport
Summary of the method: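 PET in spinach chloroplasts read spectrophotometrically as DCPIP photoreduction in a chloroplast suspension at pH 7.2. Read within 2 min after adding the carbamate solution in DMSO. IC50 is the molar concentration giving a 50% decrease in activity relative to the untreated control.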

[6] = target: Photosystem II protein D1 (Spinacia oleracea) (UniProt P69560); test: Inhibition of photosystem II in Spinacia oleracea (spinach) chloroplasts assessed as restoration of photosynthetic electron transport relative to control in presence of DPC; parameters: scale not given: the % may be the effect or the level left
Summary of the method: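 Spinach chloroplasts were first treated with the carbamate, then given the artificial PS 2 donor 1,5-diphenylcarbazide (DPC). PET activity was then measured and expressed as % of the untreated control.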

| Structure (SMILES) | half-life [1] [h] | half-life [2] [h] | Stability [3] | log K [4] | IC50 [5] [µM] | Activity [6] [%] |
| --- | --- | --- | --- | --- | --- | --- |
| CCCCCCNC(=O)Oc1ccc(Cl)cc1C(=O)Nc1ccc(Cl)cc1 | 43 | 64 | Stable | 0.7859 | 6.3 | – |
| CCCCCNC(=O)Oc1ccc(Cl)cc1C(=O)Nc1ccc(Cl)cc1 | 43 | 64 | Stable | 0.7838 | 6.3 | – |
| CCCCCCCNC(=O)Oc1ccc(Cl)cc1C(=O)Nc1ccc(Cl)cc1 | 43 | 64 | Stable | 0.7872 | 7.1 | – |
| CCCCCCCNC(=O)Oc1ccc(Cl)cc1C(=O)Nc1cccc(Cl)c1 | 43 | 64 | Stable | 0.7772 | 4.9 | 94 |
| CCCCCCNC(=O)Oc1ccc(Cl)cc1C(=O)Nc1cccc(Cl)c1 | 43 | 64 | Stable | 0.7758 | 5.3 | – |
| CCNC(=O)Oc1ccc(Cl)cc1C(=O)Nc1ccc(Cl)cc1 | 43 | 64 | Stable | 0.7695 | 9.7 | 94 |
| CCCCNC(=O)Oc1ccc(Cl)cc1C(=O)Nc1cccc(Cl)c1 | 43 | 64 | Stable | 0.7611 | 13.4 | – |
| CCNC(=O)Oc1ccc(Cl)cc1C(=O)Nc1cccc(Cl)c1 | 43 | 64 | Stable | 0.7523 | 15.6 | – |
| CCNC(=O)Oc1ccc(Cl)cc1C(=O)Nc1ccc(Cl)c(Cl)c1 | 43 | 64 | Stable | 1.0234 | 82.3 | – |
| CN(C)C(=O)Nc1ccc(Cl)c(Cl)c1 [DCMU] | – | – | – | 0.47 | 1.9 | – |
| CCCCCNC(=O)Oc1ccc(Cl)cc1C(=O)Nc1cccc(Cl)c1 | 43 | 64 | Stable | 0.7732 | 5.4 | – |
| CCCCCCCCNC(=O)Oc1ccc(Cl)cc1C(=O)Nc1ccc(Cl)cc1 | 43 | 64 | Stable | 0.7899 | 7.4 | – |

The remaining lines, values ahead:

| half-life [1] [h] | half-life [2] [h] | Stability [3] | log K [4] | IC50 [5] [µM] | Activity [6] [%] | Structure (SMILES) |
| --- | --- | --- | --- | --- | --- | --- |
| 43 | 64 | Stable | 1.0845 | 432 | – | CCCCCCCCNC(=O)Oc1ccc(Cl)cc1C(=O)Nc1ccc(Cl)c(Cl)c1 |
| 43 | 64 | Stable | 1.0667 | 169 | – | CCCCCCCNC(=O)Oc1ccc(Cl)cc1C(=O)Nc1ccc(Cl)c(Cl)c1 |
| 43 | 64 | Stable | 0.7919 | 8 | – | CCCCCCCCCNC(=O)Oc1ccc(Cl)cc1C(=O)Nc1ccc(Cl)cc1 |
| 43 | 64 | Stable | 1.0903 | – | – | CCCCCCCCCCCNC(=O)Oc1ccc(Cl)cc1C(=O)Nc1ccc(Cl)c(Cl)c1 |
| 43 | 64 | Stable | 1.088 | 506 | – | CCCCCCCCCNC(=O)Oc1ccc(Cl)cc1C(=O)Nc1ccc(Cl)c(Cl)c1 |
| 43 | 64 | Stable | 0.7947 | 10.5 | – | CCCCCCCCCCCNC(=O)Oc1ccc(Cl)cc1C(=O)Nc1ccc(Cl)cc1 |
| 43 | 64 | Stable | 0.7902 | 18.3 | – | CCCCCCCCCCCNC(=O)Oc1ccc(Cl)cc1C(=O)Nc1cccc(Cl)c1 |
| 43 | 64 | Stable | 0.7837 | 15.4 | – | CCCCCCCCCNC(=O)Oc1ccc(Cl)cc1C(=O)Nc1cccc(Cl)c1 |
| 43 | 64 | Stable | 0.7942 | 8.4 | – | CCCCCCCCCCNC(=O)Oc1ccc(Cl)cc1C(=O)Nc1ccc(Cl)cc1 |
| 43 | 64 | Stable | 0.7831 | 10.1 | – | CCCCCCCCNC(=O)Oc1ccc(Cl)cc1C(=O)Nc1cccc(Cl)c1 |
| 43 | 64 | Stable | 0.7873 | 15.8 | – | CCCCCCCCCCNC(=O)Oc1ccc(Cl)cc1C(=O)Nc1cccc(Cl)c1 |
| 43 | 64 | Stable | 1.0894 | – | – | CCCCCCCCCCNC(=O)Oc1ccc(Cl)cc1C(=O)Nc1ccc(Cl)c(Cl)c1 |
| 43 | 64 | Stable | 1.0601 | 99.2 | – | CCCCCNC(=O)Oc1ccc(Cl)cc1C(=O)Nc1ccc(Cl)c(Cl)c1 |
| – | – | Stable | 1.0611 | 144 | – | CCCCCCNC(=O)Oc1ccc(Cl)cc1C(=O)Nc1ccc(Cl)c(Cl)c1 |
